Test results from ChEMBL document CHEMBL3352282, “Design and synthesis of novel azapeptide activators of apoptosis mediated by caspase-9 in cancer cells” (Bioorg Med Chem Lett, 2014).
The source made the active and inactive calls. No cut-off for these calls is given here.

Columns and labels:
MDA-MB-231 [1] = assay: Induction of apoptosis in serum starved human MDA-MB-231 cells assessed as caspase-9 activation at 100 uM after 16 hrs by Western blotting method; format: functional, cell-based
How it was run: (§1)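 MDA-MB-231 cells serum-starved 6 h, then exposed to DMSO vehicle, etoposide, AVPI-NH₂ or analogs at one final concentration (50 or 100 µM, per line), harvested; caspase-3 and caspase-9 activation assessed by Western blotting. Quantification as mean ± SEM of three independent experiments.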

MDA-MB-231 [2] = assay: Induction of cell death in serum starved human MDA-MB-231 cells at 50 uM after 16 hrs by trypan blue dye exclusion assay; format: functional
How it was run: (§2)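 Breast cancer line serum-starved 6 h, then exposed to compound (DMSO vehicle) for 16 h at a final 50 µM or 100 µM. Cells trypsinized, stained with Trypan blue and counted. Cell death expressed as percentage, relative to vehicle. Mean ± SEM of three independent experiments, paired comparison to DMSO control.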

MDA-MB-231 [3] = assay: Induction of apoptosis in serum starved human MDA-MB-231 cells assessed as caspase-3 activation at 100 uM after 16 hrs by Western blotting method; format: functional, cell-based; how it was run: as §1
MDA-MB-231 [4] = assay: Induction of cell death in serum starved human MDA-MB-231 cells at 100 uM after 16 hrs by trypan blue dye exclusion assay; format: functional; how it was run: as §2
MDA-MB-231 [5] = assay: Induction of apoptosis in serum starved human MDA-MB-231 cells assessed as caspase-9 activation after 16 hrs by Western blotting method; format: functional, cell-based; conditions: MDA-MB-231, 16 h
How it was run: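 MDA-MB-231 cells serum-starved 6 h, treated 16 h across a concentration series (about 12.5–125 µM), harvested; total and cleaved caspase-9 immunoblotted and quantified. Mean ± SEM of two independent experiments; significance versus paired DMSO condition.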

MDA-MB-231 [6] = assay: Induction of apoptosis in serum starved human MDA-MB-231 cells assessed as caspase-3 activation at 50 uM after 16 hrs by Western blotting method; format: functional, cell-based; how it was run: as §1
MDA-MB-231 [7] = assay: Induction of apoptosis in serum starved human MDA-MB-231 cells assessed as caspase-9 activation at 50 uM after 16 hrs by Western blotting method; format: functional, cell-based; how it was run: as §1

SMILES	Activity (MDA-MB-231 [1])	Activity (MDA-MB-231 [2])	Activity (MDA-MB-231 [3])	Activity (MDA-MB-231 [4]) [%]	EC50 (MDA-MB-231 [5]) [µM]	Activity (MDA-MB-231 [6])	Activity (MDA-MB-231 [7])
C#CCN(NC(=O)[C@H](C)N)C(=O)N1CCC[C@H]1C(=O)NC(c1ccccc1)c1ccccc1	Active	inactive	Active	50	–	–	–
C=CCN(NC(=O)[C@H](C)N)C(=O)N1CCC[C@H]1C(=O)NC(c1ccccc1)c1ccccc1	Active	inactive	Active	50	–	–	–
C[C@H](N)C(=O)NNC(=O)N1CCC[C@H]1C(=O)NC(c1ccccc1)c1ccccc1	Active	Active	Active	50	73.4	–	–
C[C@H](N)C(=O)NN(C)C(=O)N1CCC[C@H]1C(=O)NC(c1ccccc1)c1ccccc1	Active	Active	Active	50	–	–	–
COc1cc([C@@H]2c3cc4c(cc3[C@@H](O[C@@H]3O[C@@H]5CO[C@@H](C)O[C@H]5[C@H](O)[C@H]3O)[C@H]3COC(=O)[C@H]23)OCO4)cc(OC)c1O [ETOPOSIDE]	–	50%	–	–	–	Active	inactive
C[C@H](N)C(=O)NN(Cc1ccccc1)C(=O)N1CCC[C@H]1C(=O)NC(c1ccccc1)c1ccccc1	Active	Active	Active	50	50.2	Active	Active
